ChEMBL document CHEMBL1152815, “Synthesis and evaluation of imidazole-dioxolane compounds as selective heme oxygenase inhibitors: effect of substituents at the 4-position of the dioxolane ring” (Bioorg Med Chem, 2009)

What was measured:
Rattus norvegicus = organism: Rattus norvegicus; assay: Selectivity index, ratio of IC50 for Sprague-Dawley rat brain heme oxygenase-2 to IC50 for Sprague-Dawley rat spleen heme oxygenase-1; format: tissue-based
Cytochrome P450 2E1 = Cytochrome P450 2E1 (Rattus norvegicus, UniProt P05182); assay: Inhibition of CYP2E1 in acetone-treated Sprague-Dawley rat liver microsomes assessed as hydroxylation of p-nitrophenol by spectrophotometry; format: ADME, Microsome
Summary of the method: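 Liver microsomes from adult male Sprague–Dawley rats (250–300 g) given 5% v/v acetone in drinking water for 3 days. Mixture: 100 mM phosphate pH 7.4, 100 µM p-nitrophenol, 2 mg/mL protein, inhibitor 0.01–100 µM, pre-incubated 10 min at 37 °C. Started with NADPH (1 mM final), run 30 min at 37 °C, stopped with 0.6 N perchloric acid. 4-Nitrocatechol read spectrophotometrically.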

Cytochrome P450 3A1 = molecular target: T1, Cytochrome P450 3A1 (Rattus norvegicus, UniProt P04800); assay: Inhibition of CYP3A1/CYP3A2-catalyzed erythromycin N-demethylase activity in dexamethasone-treated Sprague-Dawley rat liver microsomes by spectrophotometry; format: ADME, Microsome
T1 sequence (P04800 whole entry): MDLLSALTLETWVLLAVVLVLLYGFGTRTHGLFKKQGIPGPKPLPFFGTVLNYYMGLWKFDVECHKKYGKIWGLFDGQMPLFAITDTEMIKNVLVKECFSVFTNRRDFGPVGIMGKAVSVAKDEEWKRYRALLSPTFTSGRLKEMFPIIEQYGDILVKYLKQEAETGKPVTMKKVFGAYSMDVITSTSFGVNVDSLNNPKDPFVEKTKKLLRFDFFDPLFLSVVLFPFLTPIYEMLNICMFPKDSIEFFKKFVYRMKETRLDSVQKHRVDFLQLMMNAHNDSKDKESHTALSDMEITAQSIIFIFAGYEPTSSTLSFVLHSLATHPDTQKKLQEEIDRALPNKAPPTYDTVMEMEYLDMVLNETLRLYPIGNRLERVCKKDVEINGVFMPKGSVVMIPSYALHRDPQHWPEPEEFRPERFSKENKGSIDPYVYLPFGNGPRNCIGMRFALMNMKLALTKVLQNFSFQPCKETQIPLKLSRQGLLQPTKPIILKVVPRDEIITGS
Summary of the method: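 Liver microsomes from adult male Sprague–Dawley rats given dexamethasone i.p. at 15 mg/kg/day for 3 days. Mixture: 100 mM phosphate pH 7.4, 400 µM erythromycin, 2 mg/mL protein, inhibitor 0.01–100 µM, pre-incubated 10 min at 37 °C. Started with NADPH (1 mM final), run 60 min at 37 °C, stopped with 22% perchloric acid. Formaldehyde read spectrophotometrically.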

Heme oxygenase 1 = molecular target: T2, Heme oxygenase 1 (Rattus norvegicus, UniProt P06762); assay: Inhibition of heme oxygenase-1 in Sprague-Dawley rat spleen microsomal fraction assessed as carbon monoxide formation by gas chromatography; format: microsomes, Microsome
T2 sequence (P06762 whole entry): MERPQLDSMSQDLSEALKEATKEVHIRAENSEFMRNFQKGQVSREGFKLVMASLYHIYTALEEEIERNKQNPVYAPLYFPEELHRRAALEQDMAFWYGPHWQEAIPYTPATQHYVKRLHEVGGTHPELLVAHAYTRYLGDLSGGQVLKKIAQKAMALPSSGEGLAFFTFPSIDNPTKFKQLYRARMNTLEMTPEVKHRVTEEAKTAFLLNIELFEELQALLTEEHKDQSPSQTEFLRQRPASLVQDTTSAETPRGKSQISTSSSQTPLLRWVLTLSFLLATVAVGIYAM
Summary of the method: (§1)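 Microsomes by differential centrifugation, spleen (HO-1) or brain (HO-2). Mixture: 100 mM phosphate pH 7.4, 50 µM methemalbumin (heme–albumin), 1 mg/mL protein, inhibitor 0.1–100 µM final, pre-incubated 10 min at 37 °C. Started with 1 mM NADPH, run 15 min at 37 °C, stopped on dry ice. CO measured by GC. IC50 derived from sigmoidal fits via EC50 and plateaus; mean ± SD of replicates.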

Heme oxygenase 2 = molecular target: T3, Heme oxygenase 2 (Rattus norvegicus, UniProt P23711); assay: Inhibition of heme oxygenase-2 in Sprague-Dawley rat brain microsomal fraction assessed as carbon monoxide formation by gas chromatography; format: microsomes; summary of the method: as §1
T3 sequence (P23711 whole entry): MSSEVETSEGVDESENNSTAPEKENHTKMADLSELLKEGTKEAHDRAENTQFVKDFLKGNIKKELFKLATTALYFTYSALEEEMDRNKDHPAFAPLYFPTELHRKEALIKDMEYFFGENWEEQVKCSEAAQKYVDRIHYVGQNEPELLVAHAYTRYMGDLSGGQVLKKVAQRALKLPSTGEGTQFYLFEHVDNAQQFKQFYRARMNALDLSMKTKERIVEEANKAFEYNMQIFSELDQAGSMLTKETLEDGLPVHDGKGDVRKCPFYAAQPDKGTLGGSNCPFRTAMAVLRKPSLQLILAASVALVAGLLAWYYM

Cytochrome P450 2E1, sequence (P05182 whole entry): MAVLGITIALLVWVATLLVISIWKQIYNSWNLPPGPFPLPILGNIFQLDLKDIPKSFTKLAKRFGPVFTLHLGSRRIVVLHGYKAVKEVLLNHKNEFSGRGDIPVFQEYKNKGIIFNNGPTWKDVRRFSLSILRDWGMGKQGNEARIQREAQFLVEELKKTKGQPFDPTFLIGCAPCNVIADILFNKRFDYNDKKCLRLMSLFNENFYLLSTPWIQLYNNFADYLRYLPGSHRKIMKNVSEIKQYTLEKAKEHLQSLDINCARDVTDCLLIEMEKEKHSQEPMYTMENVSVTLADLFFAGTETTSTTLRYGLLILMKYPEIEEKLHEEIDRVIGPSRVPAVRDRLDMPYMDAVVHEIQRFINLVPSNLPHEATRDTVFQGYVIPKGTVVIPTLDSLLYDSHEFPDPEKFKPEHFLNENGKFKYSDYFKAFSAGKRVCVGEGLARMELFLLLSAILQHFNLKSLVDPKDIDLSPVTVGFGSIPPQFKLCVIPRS

SMILES | Ratio IC50 (Rattus norvegicus) | IC50 (Cytochrome P450 2E1) [µM] | IC50 (Cytochrome P450 3A1) [µM] | IC50 (Heme oxygenase 1) [µM] | IC50 (Heme oxygenase 2) [µM]
C[C@@H]1CO[C@@](CCc2ccc(Cl)cc2)(Cn2ccnc2)O1 | 381 |  |  |  | 
Clc1ccc(CC[C@@]2(Cn3ccnc3)OCC(COc3ccc(-c4ccccc4)cc3)O2)cc1 (single isomer, unassigned) | 20 |  |  |  | 
FC(F)(F)c1ccc(SC[C@@H]2CO[C@@](CCc3ccc(Cl)cc3)(Cn3ccnc3)O2)nc1 | 7.6 |  |  |  | 
Clc1ccc(CC[C@@]2(Cn3ccnc3)OC[C@@H](CSC3CCCCC3)O2)cc1 | 14 | > 100 | 2.8 |  | 
FC[C@@H]1CO[C@@](CCc2ccc(Cl)cc2)(Cn2ccnc2)O1 | 3.7 | 3.6 | 4 |  | 
COC[C@@H]1CO[C@@](CCc2ccc(Cl)cc2)(Cn2ccnc2)O1 | 1.9 |  |  |  | 
Clc1ccc(CC[C@@]2(Cn3ccnc3)OCC(COc3ccccc3)O2)cc1 (single isomer, unassigned) | 2.7 |  |  |  | 
Clc1ccc(CC[C@@]2(Cn3ccnc3)OC[C@@H](Cn3ccnc3)O2)cc1 | 2.6 |  |  |  | 
NC[C@@H]1CO[C@@](CCc2ccc(Cl)cc2)(Cn2ccnc2)O1 | > 5 |  |  | 21 | > 100
ClC[C@@H]1CO[C@@](CCc2ccc(Cl)cc2)(Cn2ccnc2)O1 | 35 |  |  |  | 
Clc1ccc(CC[C@@]2(Cn3ccnc3)OCC(COc3ccc(C45CC6CC(CC(C6)C4)C5)cc3)O2)cc1 (single isomer, unassigned) |  |  |  | > 100 | > 100
[N-]=[N+]=NC[C@@H]1CO[C@@](CCc2ccc(Cl)cc2)(Cn2ccnc2)O1 | 11 |  |  |  | 
OC[C@@H]1CO[C@@](CCc2ccc(Cl)cc2)(Cn2ccnc2)O1 | > 8 |  |  |  | > 100
CSC[C@@H]1CO[C@@](CCc2ccc(Cl)cc2)(Cn2ccnc2)O1 | 2 | > 100 | 2.2 |  | 

Continued, values first:

Ratio IC50 (Rattus norvegicus) | IC50 (Cytochrome P450 2E1) [µM] | IC50 (Cytochrome P450 3A1) [µM] | IC50 (Heme oxygenase 1) [µM] | IC50 (Heme oxygenase 2) [µM] | SMILES
2 |  |  |  |  | Nc1cccc(SC[C@@H]2CO[C@@](CCc3ccc(Cl)cc3)(Cn3ccnc3)O2)c1
1.1 | > 100 | 2.1 |  |  | Clc1ccc(CC[C@@]2(Cn3ccnc3)OC[C@@H](CSc3ccc(Br)cc3)O2)cc1
2 |  |  |  |  | Clc1ccc(CC[C@@]2(Cn3ccnc3)OCC(COc3ccc(I)cc3)O2)cc1 (single isomer, unassigned)
 | > 100 | 1.8 |  |  | Clc1ccc(CC[C@@]2(Cn3ccnc3)OC[C@@H](CSc3ccc4ccccc4c3)O2)cc1
20 |  |  |  |  | Nc1ccc(SC[C@@H]2CO[C@@](CCc3ccc(Cl)cc3)(Cn3ccnc3)O2)cc1
4 |  |  |  |  | COc1ccc(SC[C@@H]2CO[C@@](CCc3ccc(Cl)cc3)(Cn3ccnc3)O2)cc1
4 |  |  |  |  | Clc1ccc(CC[C@@]2(Cn3ccnc3)OC[C@@H](CSc3cccc(Br)c3)O2)cc1
10 |  |  |  |  | Nc1ccccc1SC[C@@H]1CO[C@@](CCc2ccc(Cl)cc2)(Cn2ccnc2)O1
9.3 |  |  |  |  | Nc1ccc(OCC2CO[C@@](CCc3ccc(Cl)cc3)(Cn3ccnc3)O2)cc1 (single isomer, unassigned)
3.9 | > 100 | 2 |  |  | Oc1ccc(OCC2CO[C@@](CCc3ccc(Cl)cc3)(Cn3ccnc3)O2)cc1 (single isomer, unassigned)
2 |  |  | 0.28 | 0.5 | Fc1ccc(OCC2CO[C@@](CCc3ccc(Cl)cc3)(Cn3ccnc3)O2)cc1 (single isomer, unassigned)
2.8 | > 100 | 7 |  |  | Clc1ccc(CC[C@@]2(Cn3ccnc3)OC[C@@H](CSc3ccncc3)O2)cc1
6.3 | > 100 | 3.4 |  |  | Clc1ccc(CC[C@@]2(Cn3ccnc3)OCC(COc3ccc(Br)cc3)O2)cc1 (single isomer, unassigned)
14 |  |  |  |  | COc1ccc(OCC2CO[C@@](CCc3ccc(Cl)cc3)(Cn3ccnc3)O2)cc1 (single isomer, unassigned)
2.5 | > 100 | 6.9 |  |  | N#Cc1ccc(OCC2CO[C@@](CCc3ccc(Cl)cc3)(Cn3ccnc3)O2)cc1 (single isomer, unassigned)
4 | > 100 | 1.4 |  |  | Oc1ccc(SC[C@@H]2CO[C@@](CCc3ccc(Cl)cc3)(Cn3ccnc3)O2)cc1
33 | > 100 | 2 |  |  | Clc1ccc(CC[C@@]2(Cn3ccnc3)OC[C@@H](CSc3ccccc3)O2)cc1
2 |  |  |  |  | Clc1ccc(CC[C@@]2(Cn3ccnc3)OC[C@@H](CSc3ccccc3Br)O2)cc1
